A short description of series [1]: Cytotoxicity against human HDF cells assessed as inhibition of cell viability at 100 uM by MTT assay. It is filed as cell-based. Particulars: read-out: INH. The method in brief:
(§1)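 Cells were grown in MEM with 10% FBS and antibiotics at 37 °C, 5% CO2, plated at 2.0 × 10^4 cells/well and grown for 72 h. Compound or 0.1% DMSO was added, then MTT (5 mg/mL) for 3 h at 37 °C, read at 570 nm (690 nm blank). […] Inhibition = (DMSO control − treated)/control; two experiments in duplicate.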
Background: Tetrazolium dyes change colour on reduction, which living cells bring about.

For series [2], the system named is Rattus norvegicus. Kind of series: Antiinflammatory activity in Sprague-Dawley rat assessed as inhibition of carrageenan induced paw swelling at 70 mg/kg, po after 4 hrs. (In general: The carrageenan paw model is a standard test of acute inflammation.)
For series [3], the system named is HT-29. In words: Cytotoxicity against human HT-29 cells by MTT assay. The series is classed as functional, cell-based. The method in brief:
as §1

Series [4] has as its target T1, Prostaglandin G/H synthase 1 (Ovis aries, UniProt P05979).
T1 sequence (P05979 whole entry): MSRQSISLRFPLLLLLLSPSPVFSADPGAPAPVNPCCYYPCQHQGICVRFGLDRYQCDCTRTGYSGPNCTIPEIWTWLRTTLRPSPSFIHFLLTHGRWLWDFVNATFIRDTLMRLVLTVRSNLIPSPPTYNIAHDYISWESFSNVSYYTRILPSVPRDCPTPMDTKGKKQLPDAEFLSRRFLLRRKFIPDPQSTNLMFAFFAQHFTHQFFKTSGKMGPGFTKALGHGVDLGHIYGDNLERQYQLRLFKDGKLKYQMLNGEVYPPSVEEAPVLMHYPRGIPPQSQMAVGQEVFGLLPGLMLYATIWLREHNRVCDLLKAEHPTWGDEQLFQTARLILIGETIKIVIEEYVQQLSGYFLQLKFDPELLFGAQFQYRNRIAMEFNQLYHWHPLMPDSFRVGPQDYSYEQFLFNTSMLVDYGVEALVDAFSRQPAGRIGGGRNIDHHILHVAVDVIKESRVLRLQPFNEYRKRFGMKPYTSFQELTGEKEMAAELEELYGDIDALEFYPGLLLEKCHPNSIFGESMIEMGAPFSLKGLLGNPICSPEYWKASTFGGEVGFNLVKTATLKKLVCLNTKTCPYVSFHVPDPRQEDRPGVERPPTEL
Kind of series: Inhibition of sheep COX1 by spectrophotometry.

Series [5] has as its system Rattus norvegicus. In words: Antiinflammatory activity in Sprague-Dawley rat assessed as inhibition of carrageenan induced paw swelling at 70 mg/kg, po after 3 hrs.
In series [6] the test system is K562. Kind of series: Cytotoxicity against human K562 cells assessed as inhibition of cell viability at 10 uM by trypan blue dye exclusion.
Series [7] has as its system NCI-H460. Kind of series: Cytotoxicity against human NCI-H460 cells assessed as inhibition of cell viability at 10 uM by MTT assay. The series is classed as functional. The method in brief: as §1

On to `CS(=O)(=O)c1ccc(C(=O)c2ccoc2)cc1`, for which the cytotoxicity at 100 µM in series [1] came to 36.2%. The inhibition in vivo at 70 mg/kg in series [2] was found to be 22.2%; in series [5], 27%. In addition, the IC50 in series [3] was 104 µM; in series [4] it was 150 µM. Besides, the results for the inhibition at 10 µM in series [6] and in series [7] were 8.3% and 6%, respectively.

As to `CS(=O)(=O)c1ccc(C(=O)c2ccco2)cc1`, the cytotoxicity at 100 µM in series [1] was found to be 30.7%. For the same molecule, the inhibition in vivo at 70 mg/kg in series [2] turned out to be 37.8%; in series [5] it was 45.5%. The IC50 stood at 383 µM in series [3] and 15.1 µM in series [4]. The inhibition at 10 µM was found to be 8.3% in series [6] and 3% in series [7].

As for `CS(=O)(=O)c1ccc(C(=O)c2cccs2)cc1`, the cytotoxicity at 100 µM in series [1] is 25.7%. For the same molecule, the inhibition in vivo at 70 mg/kg worked out at 56% in series [2] and 59.7% in series [5]. The same molecule registered a concentration for half-maximal inhibition (IC50) in series [3] of 122 µM. In addition, the inhibition at 10 µM in series [6] amounted to 1%; in series [7], 3%.

`CS(=O)(=O)c1ccc(C(=O)c2ccsc2)cc1`: the cytotoxicity at 100 µM in series [1] was found to be 31.2%. Further, the IC50 was determined as 75.7 µM in series [3] and 144 µM in series [4]. The inhibition at 10 µM was found to be 14.6% in series [6] and 2% in series [7].

Turning to `CS(=O)(=O)c1ccc(C(=O)c2ccc(Br)cc2)cc1`, in series [1], the cytotoxicity at 100 µM worked out at 29.4%. For the same molecule, the inhibition in vivo at 70 mg/kg in series [2] worked out at 8.1%; in series [5], 22%. Further, the IC50 in series [3] came out at 100 µM; in series [4], 150 µM. Further, the inhibition at 10 µM in series [6] amounted to 6.2%; in series [7], 12.7%.

Take `CS(=O)(=O)c1ccc(C(=O)c2ccc(F)cc2)cc1`: the midpoint of inhibition in series [4], the IC50, lay at 107 µM.

Consider `CS(=O)(=O)c1ccc(-c2ccccn2)cc1`, for which the inhibition in vivo at 70 mg/kg was determined as 51.4% in series [2] and 53.7% in series [5]. Besides, the IC50 in series [4] came out at 89.6 µM.

`CS(=O)(=O)c1ccc(Nc2ccc(F)cc2)cc1`: the cytotoxicity at 100 µM in series [1] came out at 37.4%. The inhibition in vivo at 70 mg/kg in series [2] was 32.6%; in series [5] it was 41.9%. Also, the values for the IC50 in series [3] and in series [4] were 130 µM and 141 µM, respectively. Also, the results for the inhibition at 10 µM in series [6] and in series [7] were 13.5% and 1.8%, respectively.

As for `CS(=O)(=O)c1ccc(-n2cccc2)cc1`, in series [1], the cytotoxicity at 100 µM came out at 28.9%. Besides, the results for the 50% inhibitory concentration (IC50) in series [3] and in series [4] were 146 µM and 86 µM, respectively. The inhibition at 10 µM in series [6] amounted to 1%; in series [7], 3%.

Regarding `CS(=O)(=O)c1ccc(-n2ccc3ccccc32)cc1`, the cytotoxicity at 100 µM in series [1] was determined as 34.3%. Further, the inhibition in vivo at 70 mg/kg came to 46% in series [2] and 48.7% in series [5]. The IC50 in series [3] came out at 85 µM; in series [4], 78.7 µM. Also, the inhibition at 10 µM in series [6] amounted to 16.6%; in series [7] it was 12.2%.

For `Cn1cc(C(=O)c2ccc(S(C)(=O)=O)cc2)c2ccccc21`, the cytotoxicity at 100 µM in series [1] is 30.8%. In addition, the figures for the IC50 in series [3] and in series [4] were 70.4 µM and 76.4 µM, respectively. In addition, the inhibition at 10 µM in series [6] worked out at 2.1%; in series [7], 7%.

For `CS(=O)(=O)c1ccc(C(=O)c2cccn2-c2ccccc2F)cc1`, the cytotoxicity at 100 µM in series [1] was 45%. The figures for the inhibition in vivo at 70 mg/kg in series [2] and in series [5] were 4.4% and 13.7%, respectively. In addition, the 50% inhibitory concentration (IC50) came out at 34.1 µM in series [3] and 183 µM in series [4]. Moreover, the inhibition at 10 µM in series [6] was determined as 2.1%; in series [7], 13.3%.

Regarding `CS(=O)(=O)c1ccc(C(=O)c2ccn(-c3ccccc3F)c2)cc1`, the cytotoxicity at 100 µM in series [1] is 13.4%. Besides, the IC50 in series [3] was found to be 96.1 µM; in series [4], 34.6 µM. The inhibition at 10 µM in series [6] was found to be 12.5%; in series [7], 54.8%.

Take `CS(=O)(=O)c1ccc(C(=O)c2c[nH]c3ccccc23)cc1`: the IC50 in series [4] amounted to 26.7 µM.

Turning to `CS(=O)(=O)c1ccc(C2Oc3ccccc3-n3cccc32)cc1` (configuration not stated), the cytotoxicity at 100 µM in series [1] came out at 12.3%. The IC50 in series [3] came to 100 µM; in series [4] it was 177 µM. Further, the results for the inhibition at 10 µM in series [6] and in series [7] were 13.5% and 6.6%, respectively.

As to `CS(=O)(=O)c1ccc(N2CCN(c3ccc(F)cc3)CC2)cc1`, in series [1], the cytotoxicity at 100 µM was determined as 36.1%. The figures for the IC50 in series [3] and in series [4] were 65.8 µM and 80 µM, respectively. In addition, the inhibition at 10 µM was 17.7% in series [6] and 3.1% in series [7].

On to `Cc1ccc(-c2cc(C(F)(F)F)nn2-c2ccc(S(N)(=O)=O)cc2)cc1` [CELECOXIB], for which the cytotoxicity at 100 µM in series [1] was determined as 92%. Further, half-maximal inhibition in series [3] (IC50) was put at 45.5 µM. Moreover, the values for the inhibition at 10 µM in series [6] and in series [7] were 38.8% and 9.75%, respectively.

As to `CC(C)Cc1ccc([C@H](C)C(=O)O)cc1` [DEXIBUPROFEN], the inhibition in vivo at 70 mg/kg in series [2] came to 23.9%.

`CC(C)[C@H](CO)Nc1nc(Nc2cccc(Cl)c2)c2ncn(C(C)C)c2n1` [PURVALANOLA]: the cytotoxicity at 100 µM in series [1] was 88.6%. In addition, the IC50 in series [3] is above 100 µM. In addition, the inhibition at 10 µM in series [6] was 75.1%; in series [7] it was 3.98%.

The inhibition in vivo is the drop in the measured response relative to a control, in per cent. By IC50 is commonly meant the concentration that gives 50% inhibition. What is called inhibition is the share of the control response that was lost under treatment.

The values above are taken from ChEMBL document CHEMBL1240529, “Synthesis, anti-inflammatory activity, and in vitro antitumor effect of a novel class of cyclooxygenase inhibitors: 4-(aryloyl)phenyl methyl sulfones” (J Med Chem, 2010).
